Source: PubChem
JMJD2C inh: inhibitors of GASC-1 histone demethylase, primary screen, biochemical, fluorescence, DELFIA europium; Lysine-specific demethylase 4C (Homo sapiens), Q9H3R0; GST-JMJD2C(1-420) H3K9me3 demethylation; inhibition, % at 2.35 µM; AID 2099, 2009; 330,000 tested, 0.069% active;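 active = more than half of a compound's replicate wells show inhibition beyond 50%, single wells judged on their own value; inconclusive = some, but no more than half, of replicates pass 50% inhibition; inactive = no replicate passes 50% inhibition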;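 note: signal counts dimethyl H3K9 product captured on neutravidin plate; 0% = median of DMSO wells and 100% = 0.3 times that DMSO median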
Target sequence (Q9H3R0 1-420 limits assumed): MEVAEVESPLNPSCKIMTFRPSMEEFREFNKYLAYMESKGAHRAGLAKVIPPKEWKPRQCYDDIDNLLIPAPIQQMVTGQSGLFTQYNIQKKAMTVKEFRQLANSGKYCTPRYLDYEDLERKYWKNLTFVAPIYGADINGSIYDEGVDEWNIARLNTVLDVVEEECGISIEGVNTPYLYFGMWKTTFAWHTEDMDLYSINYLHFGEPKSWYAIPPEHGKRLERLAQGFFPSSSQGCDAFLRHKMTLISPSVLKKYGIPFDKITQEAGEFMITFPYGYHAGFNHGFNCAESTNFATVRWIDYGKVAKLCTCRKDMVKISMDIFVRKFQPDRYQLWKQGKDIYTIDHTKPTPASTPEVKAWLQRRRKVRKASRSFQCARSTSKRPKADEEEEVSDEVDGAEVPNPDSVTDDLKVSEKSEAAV
PP5 inh: PP5 phosphatase inhibitors, primary screen, biochemical, fluorescence. Serine/threonine-protein phosphatase 5 (Homo sapiens), P53041. purified PP5c, OMFP substrate fluorescence. inhibition, % at 6.7 µM. 320,000 tested, 0.18% active. AID 1987, 2009;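 active = inhibition above the campaign's mean inhibition across all tested compounds plus 3 SD, cut at about 9.5% in these data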;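 note: 0% = DMSO only and 100% = 100 µM cantharidin control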
H9c2 protect: cardioprotection against H2O2-induced cell death, primary screen, uHTS, H9c2 cells, ATPLite luminescence | H9c2 cardiomyocytes, H2O2 injury protection, 2 h | protection from H2O2 cell death, % at 20 µM | 360,000 tested, 0.63% active | AID 588492, 2011;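 active = compounds giving at least 50% protection of heart cells from peroxide-induced death in the single-dose screen, raw or plate-pattern-corrected value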;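 note: 0% = DMSO wells with peroxide and 100% = DMSO wells without peroxide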
Fh CTSL1 inh: Fasciola hepatica cathepsin L1 inhibitors, primary screen, counter-screen for PFM18AAP inhibitor project, biochemical, QFRET, fluorogenic peptide substrate | recombinant F. hepatica cathepsin L1, Z-Leu-Arg-MCA fluorescence | inhibition, % at 5.96 µM | 300,000 tested, 0.49% active;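 active = inhibition above the mean of all tested compounds plus 3 SD, set per screening campaign, cut at about 17% in these data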;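 note: 0% = plate median of test compound wells and 100% = 1 µM Z-Phe-Ala-diazomethylketone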
T cruzi inh: inhibitors of intracellular T. cruzi growth, primary screen, luminescence, NIH3T3 host cells. T. cruzi beta-gal in NIH3T3, 90 h. inhibition, % (concentration not given with the values). 300,000 tested, 1.4% active. AID 1885, 2009;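 active = mean inhibition across valid replicates above about 55%, limit read from the data; inconclusive = mean below that limit but half or more replicates reach it; inactive = mean below it, under half of replicates reach it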;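 note: signal also drops with host cell toxicity which is not excluded here; 0% = plate median of DMSO wells and 100% = zero luminescence signal; higher percent means less beta-gal luminescence so fewer parasites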
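Incubation – ≥90 h infection period, 3 h prior cell attachment · System – NIH/3T3 fibroblasts plus reporter T. cruzi · Doses – compound pinned at 50 nL/well, DMSO · Read-out basis – percent inhibition of parasite-derived β-gal signal · Signal – luminescent β-galactosidase signal after 60 min lysis · Also added – 5000 T. cruzi trypomastigotes/well · Medium – Low-serum DMEM with 2% FBS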
pCIP destab: p/CIP-EGFP fusion destabilizers, primary screen, fluorescence, F442A cells | Q05BA5 | AID 1984, 2009 | decrease of EGFP signal, % at 10 µM | 290,000 tested, 0.01% active | 16 h;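 active = EGFP signal decrease of at least 30% at 10 µM or well 3 SD below plate mean, unless failing retest; inactive = the rest, including hits failing retest or dose response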
An asterisk follows results filed as active; ? = inconclusive; / = no result shown; ! = not active in a repeat. Only some compounds are listed: those with a hit (about 2.4% of all), similar ones and a draw of the others.

SMILES | JMJD2C inh | PP5 inh | H9c2 protect | Fh CTSL1 inh | T cruzi inh | pCIP destab
Cc1ccc([N+](=O)[O-])cc1NC(=O)Nc1cccc(F)c1 | -6 | / | -16 | / | 23 | -5
OCC1(Cc2ccc(Cl)cc2)CCN(Cc2ccc(F)c(F)c2)CC1 | 4 | 1 | 2 | -2 | 32 | -2
O=C(CNS(=O)(=O)c1ccc(Cl)cc1)NC1CCCCC1 | -4 | -1 | 11 | / | / | /
Cc1cc(=O)[nH]c(N=N/C(=N/Nc2ccc(O)cc2)c2ccccc2)n1 | 8 | 5 | 49 | 3 | 40 | -41
CN(C(=O)COC(=O)c1c[nH]c2ccccc12)c1ccccc1 | / | / | 1 | / | / | /
O=C(Oc1cccc(NC(=O)c2ccco2)c1)c1cccc(S(=O)(=O)N2CCCC2)c1 | 52* | 0 | -4 | -15 | 12 | 8
CC(NC(=O)c1ccccc1Cl)C(=O)N1CCN(Cc2ccc3c(c2)OCO3)CC1 (configuration not stated) | / | -1 | 5 | / | / | /
Cc1cc(NC(=O)CCN2C(=O)C3C4CCC(C4)C3C2=O)c(C)cc1Br (configuration not stated) | 5 | -2 | 7 | -2 | -9 | 2
COc1ccc(NC(=O)c2cccc3c(-c4cnn(C)c4)coc23)cc1 | / | / | 44 | / | / | /
CN(C)c1ccc(C(C(=O)NC2CCCCC2)N(Cc2ccco2)C(=O)c2snc(C(N)=O)c2N)cc1 (configuration not stated) | -24 | 3 | 53* | -3 | 22 | -2
O=c1[nH]c(Nc2ccccn2)cc2ccccc12 | 0 | 3 | 13 | 14 | -1 | /
O=C(/C=C/Nc1ccc([N+](=O)[O-])cc1)c1ccc(Br)cc1 | -2 | 3 | -1 | 17* | -4 | -7
CCN(c1ccccc1)S(=O)(=O)c1ccc(OC)c(NC(=O)CNCCc2ccccc2)c1 | 2 | 5 | -14 | -4 | 58* | 6
CC(=O)Nc1ccc(-c2ccnc3c2CC(C)(C(=O)Nc2cccc(C(F)(F)F)c2)O3)cc1 (configuration not stated) | / | / | 43 | / | / | /
CC(=O)c1cc(F)ccc1OCC(=O)N1CCCc2ccccc21 | -5 | 2 | 11 | -1 | -8 | -7
COc1ccc(C(CC(=O)Nc2cc(OC)cc(OC)c2)n2cccc2)cc1 (configuration not stated) | 3 | 2 | 5 | -2 | 56* | -2
Cc1cc(Br)c(Cl)cc1NC(=O)CN1C(=O)C2C3CC(c4ccccc4)C(C3)C2C1=O (configuration not stated) | 5 | 7 | -4 | 6 | 56* | -2
CCOc1cccc2sc(Nc3nc4ccc(NC(C)=O)cc4s3)nc12 | -3 | 3 | 22 | 2 | 57* | -9
Cc1[nH]n(-c2ccccc2)c(=O)c1N=Nc1cccc([N+](=O)[O-])c1 | 2 | 0 | -3 | -1 | 61* | 0
CCN(CC(=O)Nc1cc(Cl)ccc1C)C(=O)C1CCN(c2ncnc3sc(C)c(C)c23)CC1 | / | / | 77* | / | / | /
O=c1cc(CSc2ccc([N+](=O)[O-])cc2)nc2sccn12 | -20 | 1 | 72* | 2 | -21 | 6
O=C(COc1ccc(/C=N/NC(=O)c2cc3ccccc3o2)cc1Br)Nc1ccccc1 | -2 | 1 | -8 | 5 | 70* | -5
CCOC(=O)C1(CCOc2ccccc2)CCN(Cc2cccn2-c2cccnc2)CC1 | 0 | -1 | -20 | -2 | 60* | 8
CCN(CC)CCN(C(=O)C1CCCCC1)c1nc2cc3c(cc2s1)OCO3 | 20 | 3 | 1 | 3 | 61* | -3
CC(OC(=O)c1cc(S(=O)(=O)N(C)C)ccc1N1CCCC1)C(=O)NCc1ccccc1 (configuration not stated) | 5 | 0 | 0 | -2 | 12 | -16
SMILES | JMJD2C inh | PP5 inh | H9c2 protect | Fh CTSL1 inh | T cruzi inh | pCIP destab
Cc1[nH]c(C)c(S(=O)(=O)NCc2ccc(N(C)C)cc2)c1C(=O)N1CCCC1 | 2 | -2 | 3 | 0 | -4 | 4
CCC(=O)N1CCN(c2ccccc2NC(=O)COc2cc(C)ccc2C(C)C)CC1 | -6 | 2 | 55* | 0 | 22 | 0
COc1ccc2[nH]c(C)c(CCN(Cc3cccs3)C(=S)Nc3ccccc3)c2c1 | 35 | 4 | -4 | -1 | 58* | -27
COc1cc(OC)cc(C(=O)NC(=S)N2CCCCC2c2cccnc2)c1 (configuration not stated) | 4 | -2 | -1 | -3 | 62* | 10
CCOC(=O)C1CN(S(=O)(=O)c2ccc(Cl)cc2)c2cc(S(=O)(=O)CC)ccc2O1 (configuration not stated) | 8 | 2 | 10 | -4 | 2 | -12
Cc1[nH]c2ccccc2c1/C=N/NC(N)=S | -13 | 2 | 3 | 92* | -2 | -10
CCc1ccc(OCCCCN(C)Cc2ccccc2)cc1 | 2 | 3 | -5 | 0 | 55* | 2
CCN1CCN(c2cc(N3CCN(C(=O)c4ccco4)CC3)c3c4c(onc24)-c2ccccc2C3=O)CC1 | -4 | 4 | 23 | -3 | 42 | -1
CCCCn1c(N)c(N(CC(C)C)C(=O)C2CCN(S(=O)(=O)c3ccc(OCC)cc3)CC2)c(=O)[nH]c1=O | -9 | 0 | 0 | -1 | -4 | /
CCCn1c(=O)c2c(nc3n2CCCN3CCc2ccccc2)n(C)c1=O | 3 | 2 | 4 | -1 | 26 | -6
CCOC(=O)[C@H]1[C@H]2COc3ccc(C)cc3[C@@H]2N2C(=O)c3cc(C)ccc3NC(=O)[C@@]12C | / | / | 5 | / | / | /
c1cnc2c(c1)ccc1cccnc12 | -2 | -2 | 60* | 0 | 55*! | 3
COc1cccc(CC2(CO)CCCN(Cc3ccc(C)s3)C2)c1 (configuration not stated) | -3 | -3 | 2 | 2 | 58* | -4
CC(C)C(NC(=O)c1ccc(Cl)cc1)C(=O)NCC1CCCO1 (configuration not stated) | -10 | -1 | 4 | 4 | -9 | -4
c1ccc(CNCCC(Cc2ccccc2)c2ccco2)cc1 (configuration not stated) | -10 | 1 | -7 | -3 | 2 | -33
CCOc1ccc(NCC(=O)c2ccc(C)cc2)cc1 | -8 | -1 | -22 | -7 | 57* | 4
CCCN(CCC)c1nc(N(CCC)CCC)[nH]c(=O)n1 | -1 | 1 | -9 | 1 | 45 | 11
CN(C)CCCNc1cn[nH]c(=O)c1Cl | 12 | 0 | 3 | -4 | 70* | -7
COc1ccc2[nH]c(C)c(CCN(Cc3cccs3)C(=S)Nc3ccc(F)cc3)c2c1 | 1 | 4 | -2 | -2 | 55* | -35
CCOC(=O)C1CCN(C(c2cccnc2)c2c(NC(=O)c3ccco3)sc(C)c2C)CC1 (configuration not stated) | -5 | 7 | 8 | 0 | 65* | -2
O=C(Nc1ccncc1)c1cc(S(=O)(=O)N2CCCC2)ccc1Cl | 2 | / | -10 | / | / | /
Cc1cccc(C)c1OCc1cc(C(=O)N(Cc2nccn2C)C(C)C)no1 | -3 | 0 | 1 | -1 | 10 | -2
CN(C)CCC1CCN(c2cc(C#N)c(C#N)cc2[N+](=O)[O-])CC1 | -26 | 1 | 11 | 2 | 79* | -6
Cc1ccc(C)c(CNS(=O)(=O)c2c(C(=O)N3CCCC3)c(C)n(C)c2C)c1 | -7 | 2 | 1 | -6 | 6 | 12
